Kir21 inh = inhibitors of mouse Kir2.1 inward-rectifier potassium channel | B-score at 10 µM | 310,000 compounds, 0.85% hits | HEK293-Kir2.1, FluxOR thallium flux fluorescence; active compounds read low | P35561;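 active means fluorescence ratio B-score at or below minus 3 SD of library scores, with starting-brightness B-score within 2 SD, cut at about -4.2 in these data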;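 further: channel flux triggered by added potassium and thallium sulfate stimulus; B-score of peak minus minimum fluorescence over baseline after thallium stimulus; more negative B-score means stronger Kir2.1 block with less thallium influx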
Target sequence (P35561 whole entry, looked up): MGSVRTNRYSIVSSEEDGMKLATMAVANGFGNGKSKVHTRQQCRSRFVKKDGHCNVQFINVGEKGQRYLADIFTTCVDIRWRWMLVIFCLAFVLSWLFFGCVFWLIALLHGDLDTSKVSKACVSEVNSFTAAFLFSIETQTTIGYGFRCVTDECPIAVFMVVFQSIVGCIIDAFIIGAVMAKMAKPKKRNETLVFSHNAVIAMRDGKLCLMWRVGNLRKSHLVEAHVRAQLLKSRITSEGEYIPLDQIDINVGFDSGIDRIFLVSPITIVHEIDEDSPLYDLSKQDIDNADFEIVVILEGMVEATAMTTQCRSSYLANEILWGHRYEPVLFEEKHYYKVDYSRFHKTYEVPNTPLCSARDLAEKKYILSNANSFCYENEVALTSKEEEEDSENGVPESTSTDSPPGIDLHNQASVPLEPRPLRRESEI
TRPC6 inhibitor = mouse TRPC6 channel inhibition | HEK293-TRPC6, membrane potential dye, ACh-evoked depolarization; active compounds read low | 310,000 compounds, 1.1% hits | AID 2553 | B-score at 10 µM;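 active means B-score under library mean minus 3 SD, initial fluorescence not abnormally high, positive integrated signal ratio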;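 further: B-score derived from integrated fluorescence ratio over the kinetic read; more negative B-score means stronger inhibition of depolarization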
TRPC4 act = activators of mouse TRPC4 channel | Q9QUQ5 | HEK293 TRPC4beta/mu-opioid, Fluo4 calcium fluorescence; active compounds read high | B-score at 10 µM | 310,000 compounds, 0.49% hits | AID 2237;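 active means B-score above 5 SD of library B-scores, and initial fluorescence ratio not above library mean plus 5 SD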;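 further: positive B-score marks a calcium rise read as TRPC4 activation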
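Assay system: HEK293 cells stably co-expressing mouse TRPC4beta and mu-opioid receptor / Timing: Fluo4 dye loading 45 min at room temperature, 110 s recording / Signal: Fluo4 calcium-sensitive dye fluorescence, kinetic, 1 Hz baseline / Read-out: integrated baseline-normalised fluorescence ratio, converted to per-well B score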
TRPC4 potent = allosterically enhances the mouse TRPC4 cation channel. AID 2227. Q9QUQ5. 310,000 compounds, 0.42% hits. HEK293 TRPC4beta/mu-opioid, DAMGO EC20, Fluo-4 Ca2+ flux; active compounds read high. B-score at 10 µM;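 active means B-score of calcium response area above 5 SD of library B-scores, with initial fluorescence ratio within 5 SD of library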;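 further: B-score of integrated fluorescence ratio over time as area under calcium response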
TRPC6 act = mouse TRPC6 channel activation; Q61143; HEK293-TRPC6 membrane potential dye fluorescence; active compounds read high; B-score at 10 µM; 310,000 compounds, 0.13% hits;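 active means B-score of the integrated fluorescence ratio above library mean plus 3 SD, and starting fluorescence ratio within library mean plus 5 SD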;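 further: higher score means more depolarization so channel activation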
TRPC4 inh = blocks the mouse TRPC4 cation channel. Q9QUQ5. HEK293 TRPC4beta/mu-opioid, DAMGO-evoked Fluo4 calcium flux; active compounds read low. B-score at 10 µM. 300,000 compounds, 0.39% hits. AID 2247;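 active means B-score over 3 SD under the library average, no early fluorescence shift, positive overall ratio signal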
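Assay system: HEK293 cells with stable TRPC4beta plus mu-opioid receptor expression. Dosing: single dose. Measured by: Fluo4 Ca2+ flux fluorescence. Also added: DAMGO in two steps, submaximal then maximal. Read-out: B score from integrated Fluo4 fluorescence ratio.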
hERG ctr = blocks human hERG, in counter-screen for Kir2.1 inhibitors. 320 compounds, 20% hits. hERG-expressing cells, thallium flux. shares compounds with Kir21 inh. inhibition, % at 10 µM;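 further: host cells are CHO cells stably expressing hERG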
KCNK9 spec = tests whether Kir2.1 inhibitors also affect human KCNK9. shares compounds with Kir21 inh. KCNK9-expressing cells, ion flux inhibition. inhibition, % at 10 µM. 320 compounds, 5% hits
Kir21 ephys inh = blocks mouse Kir2.1 current in automated electrophysiology | shares compounds with Kir21 inh | Kir2.1 cells, automated patch-clamp current inhibition | AID 463252 | 320 compounds, 71% hits | inhibition, % at 25 µM
HEK293 TRPC6 ctr = checks TRPC6 modulator effects in parental HEK293 cells | shares compounds with TRPC6 inhibitor | membrane potential dye fluorescence | membrane potential signal change, % at 10 µM | 2,400 compounds, 51% hits | AID 488924;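 active means membrane potential signal moves up or down beyond 5 SD from buffer-only wells, on both duplicate plates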
HEK293 MPD ctr 2 = second counter-screen for TRPC6 modulators: effect in parental HEK293 cells. shares compounds with TRPC6 inhibitor. membrane potential dye fluorescence; after compound, maximal acetylcholine stimulation. inhibition, % at 10 µM. 2,400 compounds, 14% hits. AID 488926;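 active means membrane potential signal drops by more than 5 SD from the mean control signal, in both duplicate plates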;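 further: plate controls were acetylcholine ECmax control wells for no effect and buffer only wells for full effect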
TRPC4/MOR mod = mouse TRPC4 off-target activity of TRPC6 modulators; shares compounds with TRPC6 inhibitor; percent change from control (negative = decrease, positive = increase), % at 10 µM; HEK293 TRPC4/mu-opioid, membrane potential fluorescence; 2,400 compounds, 69% hits;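 active means membrane potential signal moved up or down beyond 5 SD of buffer control wells, in both duplicate plates, actives on both sides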;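 further: plate controls were assay buffer wells for no effect and DAMGO maximal-effect wells for full effect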
TRPC4/MOR inh 2 = mouse TRPC4 off-target activity of TRPC6 modulators, second screen; inhibition, % at 10 µM; AID 488928; 2,400 compounds, 55% hits; shares compounds with TRPC6 inhibitor; HEK293 TRPC4/mu-opioid, membrane potential dye fluorescence; stimulated with maximal-effect DAMGO;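 active means drop in membrane potential signal beyond 5 SD of the control wells in both duplicate plates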;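 further: TRPC4 counter screen for TRPC6 hits run under conditions tuned for TRPC6 not TRPC4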
TRPC6 block conf = mouse TRPC6 inhibitor confirmation. shares compounds with TRPC6 inhibitor. HEK293-TRPC6, membrane potential dye, ACh-evoked depolarization. inhibition, % at 10 µM. 3,300 compounds, 43% hits. AID 488960;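 active means fluorescence ratio falls more than 5 SD below the full-stimulation control mean, in both duplicate runs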;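 further: integrated fluorescence ratio of peak minus minimum over baseline after agonist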
Starred values were filed as active, the others as inactive. The list is not random: actives were taken first. Their share in the collection is about 2.9%. Unless noted, how the calls were made is not given here.

For c1ccc2[nH]c3cc4ncnc4cc3nc2c1 the results were Kir21 inh -15, TRPC6 inhibitor inactive, TRPC4 act inactive, TRPC4 potent inactive, TRPC6 act inactive and TRPC4 inh inactive.
Screening CC(=O)c1ccc(OCC(O)CN2CCOCC2)cc1 (stereo unspecified) returned Kir21 inh 0.24, TRPC6 inhibitor inactive, TRPC4 act inactive, TRPC4 potent inactive, TRPC6 act inactive and TRPC4 inh inactive.
Screening Cc1ccc(S(=O)(=O)CCSc2cccc(C(=O)Nc3ccccc3C(=O)O)c2)cc1 returned Kir21 inh -0.96, TRPC6 inhibitor inactive, TRPC4 act inactive, TRPC4 potent inactive, TRPC6 act inactive and TRPC4 inh inactive.
For Cc1ccccc1Cn1c(=N)n(CC(O)c2ccco2)c2ccccc21 (stereo unspecified) the results were Kir21 inh -5.9*, TRPC6 inhibitor -5.2*, TRPC4 act inactive, TRPC4 potent inactive, TRPC6 act inactive, TRPC4 inh -6*, hERG ctr 50%*, KCNK9 spec inactive, Kir21 ephys inh inactive, HEK293 TRPC6 ctr 143%*, HEK293 MPD ctr 2 inactive, TRPC4/MOR mod 49%*, TRPC4/MOR inh 2 99%* and TRPC6 block conf 48%*.
COc1cc(C(=O)Nc2nnc(S(=O)(=O)N3CCCCCC3)s2)cc(OC)c1OC was read as Kir21 inh -0.41, TRPC6 inhibitor inactive, TRPC4 act inactive, TRPC4 potent inactive, TRPC6 act inactive and TRPC4 inh inactive.
`COc1ccc(-c2nc(CN3CCC(C(=O)N4CCOCC4)CC3)c(C)o2)cc1OC` gave Kir21 inh -0.2, TRPC6 inhibitor inactive, TRPC4 act inactive, TRPC4 potent inactive, TRPC6 act inactive and TRPC4 inh inactive.
Screening CC(C)N(Cc1ccccc1)S(=O)(=O)c1ccc(Cl)nc1 returned Kir21 inh -6.9*, TRPC6 inhibitor inactive, TRPC4 act inactive, TRPC4 potent inactive, TRPC6 act inactive, TRPC4 inh inactive, hERG ctr inactive, KCNK9 spec inactive and Kir21 ephys inh 33%*.
COc1ccc(CCN2CCCC(CN(C)Cc3cccc(OC)c3)C2)cc1 (stereo unspecified) was read as Kir21 inh -9.5*, TRPC6 inhibitor inactive, TRPC4 act inactive, TRPC4 potent inactive, TRPC6 act inactive, TRPC4 inh inactive, hERG ctr inactive, KCNK9 spec inactive and Kir21 ephys inh 37%*.
